BaF3 tox: parental Ba/F3 cell viability inhibition, counter-screen for JAK2V617F inhibitor project, murine pro-B, CellTiter-Glo luminescence. inhibition, % at 5.6 µM. actives 1.1% (n = 220,000). CellTiter-Glo ATP luminescence;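 active = inhibition above a per-campaign cutoff, the mean inhibition of all tested compounds plus 3 SD, cut at about 27% in these data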;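 note: 0% = DMSO wells and 100% = JAK Inhibitor I control wells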
b-catenin transl: modulators of beta-catenin nuclear translocation, primary screen, imaging, HeLa cells, immunofluorescence, high-content; actives 0.3% (n = 190,000); nuclear translocation activity, % at 5 µM; AID 1665, 2009;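 active = nuclear translocation activity above 50% at 5 µM, with a well cell count of 50 or more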;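 note: per-cell ratio of nuclear to cytoplasmic median beta-catenin stain intensity; plate controls were DMSO negative control for no effect and GSK-3 inhibitor IX positive control for full effect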
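Test system: HeLa cells, endogenous beta-catenin; Compound: single 5 µM dose plus 0.02–20 µM confirmation series; Times: compound exposure 24 h at 37°C; Signal: fluorescence imaging of beta-catenin antibody stain plus DAPI; Read-out: % activation, nuclear-to-cytoplasmic median beta-catenin signal ratio per cell.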
MT stabilize HCS: microtubule stabilizers in HeLa cells, primary screen, imaging, high-content imaging. HeLa tubulin immunostaining HCS, 24 h; share of cells brighter than vehicle mean+2SD. % tubulin-high responders, % at 10 µM. actives 0.83% (n = 200,000). AID 2205, 2009;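 active = plate Z-score above 3 for both tubulin-high and condensed-nucleus cell shares, with cell loss under 80%, at 10 µM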;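 note: anti alpha tubulin signal scored within the nucleus-defined area of each cell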
APP transl inh: inhibitors of APP translation via 5'UTR reporter, primary screen, APP 5'UTR luciferase, SH-SY5Y cells. SH-SY5Y APP 5'UTR-luciferase reporter, luminescence. inhibition, % at 2 µM. actives 0.82% (n = 190,000);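 active = inhibition above a set limit, derived from the sample mean plus 3 SD, cut at about 45% in these data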
Ba/F3 V617F tox: reduced viability of JAK2V617F-dependent Ba/F3 cells, primary screen, JAK2V617F inhibitor project, cell-based, Ba/F3 EpoR-JAK2V617F, luminescence. ATP luminescence. inhibition, % at 5.6 µM. actives 1.1% (n = 220,000);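 active = inhibition above the campaign mean plus 3 SD over all tested compounds, cut at about 24% in these data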;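 note: cytokine-independent growth of Ba/F3 cells driven by EpoR plus mutant JAK2; 0% = DMSO-treated cells and 100% = JAK inhibitor I control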
IEC-6 tox: cytotoxicity in IEC-6 intestinal epithelial cells, primary screen, cytotoxicity control for KLF5 inhibitor project, cell-based, luminescence; inhibition, % at 5 µM; IEC-6 cytotoxicity, luminescence viability; actives 0.78% (n = 290,000);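 note: 0% = plate median of test compound wells and 100% = cytotoxic reference compound wells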
IEC-6 cytotox cf: cytotoxic compounds in IEC-6 epithelial cells, confirmation, cytotoxicity control, cell-based, luminescence; shares compounds with IEC-6 tox; IEC-6 rat intestinal epithelial viability; inhibition, % at 5 µM; actives 63% (n = 1,900);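 note: 0% = vehicle and 100% = reference cytotoxic drug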
An asterisk follows results filed as active; . = no result given. Sampled rows, rich in hits. Any-hit rate of the full collection: about 2.2%. Cut-off read from the data, not from the text of the source, unless noted: active = inhibition above about 22%; inactive = the rest.

SMILES	BaF3 tox	b-catenin transl	MT stabilize HCS	APP transl inh	Ba/F3 V617F tox	IEC-6 tox	IEC-6 cytotox cf
Cc1ccc(-c2ccnc3c(Br)c(C)nn23)cc1	.	.	.	.	.	28*	19
COc1ccc(Cl)cc1NC(=O)CSc1nc(Nc2ccccc2)nc(N2CCOCC2)n1	.	.	.	.	.	30*	12
COc1cccc(C2=Nn3c(nnc3-c3ccccc3O)SC2)c1	5	-3	3	-3	2	3	.
CSc1cccc(NS(=O)(=O)c2ccc3c(c2)CCN3C(C)=O)c1	.	.	.	.	.	33*	19
CN(C(=O)COC(=O)c1nc(-c2ccccc2)n(-c2ccccc2)n1)C1CCS(=O)(=O)C1 (centres undefined)	9	-1	2	-8	2	2	.
Cc1ccc(C(=O)NCC(=O)N2CCC(Cc3ccccc3)CC2)cc1	.	.	.	.	.	4	.
O=[N+]([O-])c1cc(C(F)(F)F)cc([N+](=O)[O-])c1NCCN1CCNCC1	.	.	.	.	.	-3	.
CN1CCc2nc(NC(=O)COc3ccc4ccccc4c3)sc2C1	8	2	3	8	9	38*	18
Cc1cccc(C(=O)Nc2ccccc2SCC2CSc3nc4ccccc4c(=O)n32)c1 (centres undefined)	1	-1	1	-11	-2	66*	44*
CCOc1ccc(NS(=O)(=O)c2cc(C(=O)N3CCN(C(C)=O)CC3)ccc2Cl)cc1	.	.	.	.	.	-2	.
COc1ccc(S(=O)(=O)/N=C2/C=CC(=O)C(C)=C2C)cc1	2	-3	1	-12	-1	4	.
O=c1nc(SCc2ccccc2Cl)nc(-c2ccc(Cl)cc2)[nH]1	0	0	.	.	0	-3	.
C=CCn1c(O)c(N=NC(=O)OCC)c2ccccc21	4	-1	2	13	-2	-3	.
c1ccc(CCNc2ccnc3cc4ccccc4cc23)cc1	43*	2	31*	22	53*	87*	43*
COc1cc(/C=N/Nc2nncn2/N=C/c2ccc(O)c(OC)c2)ccc1O	6	-3	3	-29	3	8	.
Cc1cc(C(=O)NNc2ccc(Cl)cc2)no1	1	12	.	.	-4	45*	-4
Cc1ccc(NC(=O)Cc2nn(C)c(=O)c3ccccc23)cc1F	5	-2	1	8	-1	4	.
Cc1cccc(-n2c(SCC(=O)Nc3ncc(Cl)cc3Cl)nc3ccccc32)c1	7	1	2	17	2	67*	47*
COc1cccc(N2CCN(C(=O)c3ccc(CS(=O)c4ccc(C)cc4)o3)CC2)c1 (centres undefined)	.	.	.	.	.	85*	59*
CSCC[C@H](NC(=O)N1CCn2c1nc1ccccc12)C(=O)NCc1ccc(C)cc1	.	.	.	.	.	0	.
FC(F)(F)c1cnc(/C=C/Nc2ccccc2Cl)c(Cl)c1	2	.	3	13	2	4	.
COc1ccccc1-c1nn2c(-c3ccccc3Cl)nnc2s1	.	-2	.	.	.	.	.
Cc1cc(C(=O)NNc2ccc(F)cc2F)no1	-1	4	.	.	0	32*	-8
C=CCOc1ccc(C(=O)Nc2ccccc2C(=O)NCc2cccnc2)cc1	.	.	.	.	.	39*	26*
Cc1ccc(C(=O)NCCS(=O)(=O)N2CCN(c3ccccc3F)CC2)cc1[N+](=O)[O-]	.	.	.	.	.	-1	.
CN1CCN(c2ccc([N+](=O)[O-])cc2C(=O)N2CCCCC2)CC1	3	-4	4	-11	-2	-4	.
Cc1ccc(-c2ocnc2C(=O)Nc2ccccc2NC(=O)c2ccccn2)cc1	.	.	.	.	.	27*	20
COc1ccccc1NC(=O)Cn1nnc(C(=O)NCc2cccs2)c1N	.	.	.	.	.	79*	53*
C/C(=N\NC(=O)CCC(=O)O)c1c(-c2ccccc2)c2cc(Br)ccc2[nH]c1=O	0	-1	.	.	-4	3	.
CCc1ccc(C2=Nn3c(nnc3-c3cccs3)SC2)cc1	4	0	3	-1	-2	52*	35*
